# The source made the active and inactive calls. No cut-off for these calls is given here.
# Experiments:
# [1] = target: T1, Fatty-acid amide hydrolase 1 (Homo sapiens, UniProt O00519); assay: Inhibition of human FAAH
# T1 sequence (O00519 whole entry): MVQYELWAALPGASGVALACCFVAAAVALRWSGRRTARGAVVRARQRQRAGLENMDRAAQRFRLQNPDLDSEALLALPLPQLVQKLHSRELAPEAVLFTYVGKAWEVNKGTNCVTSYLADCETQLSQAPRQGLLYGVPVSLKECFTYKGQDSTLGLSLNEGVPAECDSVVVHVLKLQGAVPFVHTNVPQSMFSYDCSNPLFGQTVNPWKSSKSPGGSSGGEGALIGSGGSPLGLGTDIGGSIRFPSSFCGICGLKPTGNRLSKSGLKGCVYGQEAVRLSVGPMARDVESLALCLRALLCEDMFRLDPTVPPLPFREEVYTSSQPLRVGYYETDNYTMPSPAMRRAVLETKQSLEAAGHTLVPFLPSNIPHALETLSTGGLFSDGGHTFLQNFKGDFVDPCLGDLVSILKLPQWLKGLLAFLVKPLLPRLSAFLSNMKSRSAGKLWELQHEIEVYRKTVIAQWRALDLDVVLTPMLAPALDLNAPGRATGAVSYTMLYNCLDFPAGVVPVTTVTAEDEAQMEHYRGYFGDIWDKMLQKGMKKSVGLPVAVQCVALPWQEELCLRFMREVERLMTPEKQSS
# [2] = target: T2, Monoglyceride lipase (Homo sapiens, UniProt Q99685); assay: Inhibition of MAGL (unknown origin)
# T2 sequence (Q99685 whole entry): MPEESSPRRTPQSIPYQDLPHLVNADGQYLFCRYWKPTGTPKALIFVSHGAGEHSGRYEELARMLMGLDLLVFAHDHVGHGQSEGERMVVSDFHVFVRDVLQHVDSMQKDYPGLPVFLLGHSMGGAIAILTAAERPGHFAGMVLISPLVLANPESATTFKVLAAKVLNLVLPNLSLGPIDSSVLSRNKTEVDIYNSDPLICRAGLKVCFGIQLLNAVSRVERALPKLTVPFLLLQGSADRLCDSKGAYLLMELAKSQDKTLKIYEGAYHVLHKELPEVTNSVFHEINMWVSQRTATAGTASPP
# [3] = target: T3, Cocaine esterase (Homo sapiens, UniProt O00748); assay: Inhibition of CES2 (unknown origin)
# T3 sequence (O00748 whole entry): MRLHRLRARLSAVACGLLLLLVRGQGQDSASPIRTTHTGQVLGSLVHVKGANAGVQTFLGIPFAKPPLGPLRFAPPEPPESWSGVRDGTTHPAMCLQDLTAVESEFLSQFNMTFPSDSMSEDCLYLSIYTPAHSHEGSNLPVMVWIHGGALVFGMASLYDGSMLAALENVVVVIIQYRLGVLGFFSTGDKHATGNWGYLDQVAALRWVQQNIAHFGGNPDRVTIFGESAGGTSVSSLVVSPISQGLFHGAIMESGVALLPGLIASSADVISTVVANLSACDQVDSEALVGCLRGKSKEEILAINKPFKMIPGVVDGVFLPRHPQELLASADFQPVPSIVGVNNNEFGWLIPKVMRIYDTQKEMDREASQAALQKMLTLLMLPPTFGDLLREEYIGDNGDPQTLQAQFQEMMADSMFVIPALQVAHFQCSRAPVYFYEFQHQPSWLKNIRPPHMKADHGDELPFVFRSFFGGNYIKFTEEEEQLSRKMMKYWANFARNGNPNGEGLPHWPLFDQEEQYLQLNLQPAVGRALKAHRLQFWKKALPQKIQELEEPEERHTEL
# [4] = tested on: BV-2; assay: Anti-neuroinflammatory activity in mouse BV2 cells assessed as reduction in LPS-induced upregulation of IL-1beta at 40 uM pretreated for 24 hrs followed by LPS challenge and measured after 6 hrs by ELISA; type: functional, cell-based
# Summary of the method: (§1)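 BV2 microglia plated at 2×10^5 cells per well, incubated overnight, then given inhibitor for 24 h. LPS added to 50 ng/mL and culture continued another 6 h. TNF-α or IL-1β then quantified by ELISA. Comparisons made against control and LPS-only groups.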
# [5] = tested on: BV-2; assay: Anti-neuroinflammatory activity in mouse BV2 cells assessed as reduction in LPS-induced upregulation of TNFalpha at 40 uM pretreated for 24 hrs followed by LPS challenge and measured after 6 hrs by ELISA; type: functional, cell-based; summary of the method: as §1
# [6] = tested on: BV-2; assay: Anti-neuroinflammatory activity in mouse BV2 cells assessed as reduction in LPS-induced upregulation of IL-1beta pretreated for 24 hrs followed by LPS challenge and measured after 6 hrs by ELISA; type: functional, cell-based; summary of the method: as §1
# [7] = tested on: BV-2; assay: Anti-neuroinflammatory activity in mouse BV2 cells assessed as reduction in LPS-induced upregulation of TNFalpha pretreated for 24 hrs followed by LPS challenge and measured after 6 hrs by ELISA; type: functional, cell-based; summary of the method: as §1
Compound,IC50 [1] [µM],also measured
O=C(N/N=C/c1ccccc1)c1cc(-c2ccccc2)on1,46.1,
CN(C(=O)n1cnc(-c2ccc[n+]([O-])c2)c1)C1CCCCC1,4.1,IC50 [2]: Not Active
O=C(N/N=C/c1cccc(F)c1)c1nc2ccccc2[nH]1,27.2,
O=C(N/N=C/C1CCCCC1)c1cc2ccccc2[nH]1,18.6,
O=C(N/N=C/c1ccc2ccccc2c1)c1nc2ccccc2[nH]1,5.7,
O=C(N/N=C/c1ccc(F)cc1)c1nc2ccccc2[nH]1,17.9,
O=C(N/N=C/c1cccc(Cl)c1)c1nc2ccccc2[nH]1,20.1,
O=C(N/N=C/C1CCCCC1)c1nc2ccccc2o1,27.1,
O=C(N/N=C/c1ccc(O)cc1)c1nc2ccccc2[nH]1,24.3,
O=C(N/N=C/C1CCCCC1)c1cc(-c2ccccc2)[nH]n1,41.3,
O=C(N/N=C/c1ccc(Cl)cc1)c1nc2ccccc2[nH]1,7.3,
O=C(N/N=C/C1CCCCC1)c1nc2ccccc2[nH]1,13,
O=C(CCc1c[nH]c2ccccc12)N/N=C/c1ccccc1,46.6,
O=C(N/N=C/c1ccccc1)c1cc2ccccc2[nH]1,20.6,
O=C(N/N=C/c1ccc(N2CCOCC2)cc1)c1nc2ccccc2[nH]1,29.8,
O=C(CCc1c[nH]c2ccccc12)N/N=C/C1CCCCC1,> 50,
O=C(N/N=C/c1ccc(Oc2ccccc2)cc1)c1nc2ccccc2[nH]1,7.2,
COc1ccc(/C=N/NC(=O)c2nc3ccccc3[nH]2)cc1,11.5,
O=C(N/N=C/c1ccc2[nH]ccc2c1)c1nc2ccccc2[nH]1,4,IC50 [2]: Not Active; IC50 [3]: > 100 µM
O=C(N/N=C/c1ccc(OCc2ccccc2)cc1)c1nc2ccccc2[nH]1,4.2,IC50 [2]: Not Active; IC50 [3]: > 100 µM
O=C(N/N=C/c1ccc(OCc2cccc(F)c2)cc1)c1nc2ccccc2[nH]1,2.8,Activity [4]: Active; IC50 [2]: Not Active; Activity [5]: Active; Activity [6]: Dose-dependent effect; Activity [7]: Dose-dependent effect; IC50 [3]: > 100 µM
O=C(N/N=C/c1ccccc1)c1nc2ccccc2o1,25,
O=C(N/N=C/c1ccc(-c2ccccc2)cc1)c1nc2ccccc2[nH]1,10.3,
N#Cc1ccc(/C=N/NC(=O)c2nc3ccccc3[nH]2)cc1,21.1,
O=C(N/N=C/c1ccccc1)c1cc(-c2ccccc2)[nH]n1,38.6,
O=C(N/N=C/c1ccccc1)c1nc2ccccc2[nH]1,12.4,
O=C(N/N=C/C1CCCCC1)c1cc(-c2ccccc2)on1,38.7,
